Data taken from ChEMBL document CHEMBL3763056, “O-alkylhydroxylamines as rationally-designed mechanism-based inhibitors of indoleamine 2,3-dioxygenase-1” (Eur J Med Chem, 2016).
Active and inactive are the calls of the source. The rule behind the calls is not given here.

Legend:
[1] = target: T1, Indoleamine 2,3-dioxygenase 1 (Homo sapiens, UniProt P14902); experiment: Inhibition of recombinant human IDO1 assessed as reduction in kynurenine production using L-tryptophan as substrate after 60 mins by microplate reader method
Target sequence in this assay (P14902 whole entry): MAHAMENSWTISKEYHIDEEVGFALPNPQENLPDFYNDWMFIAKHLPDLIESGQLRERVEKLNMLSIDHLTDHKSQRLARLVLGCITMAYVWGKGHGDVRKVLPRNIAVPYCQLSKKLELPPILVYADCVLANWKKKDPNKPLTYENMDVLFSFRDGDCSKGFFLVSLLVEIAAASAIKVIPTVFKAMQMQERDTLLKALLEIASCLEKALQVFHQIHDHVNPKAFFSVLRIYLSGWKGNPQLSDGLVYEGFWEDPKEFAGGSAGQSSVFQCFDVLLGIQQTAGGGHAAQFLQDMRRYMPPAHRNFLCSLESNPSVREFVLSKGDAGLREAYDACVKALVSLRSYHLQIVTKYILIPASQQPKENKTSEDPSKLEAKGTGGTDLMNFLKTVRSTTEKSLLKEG

[2] = system: HeLa; experiment: Cytotoxicity against human HeLa cells assessed as cell viability upto 100 uM by sulforhodamine B assay; assay type: cell-based
Procedure, shortened: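 HeLa cells seeded at 10,000/well in DMEM + 10% FBS, IDO1 induced 24 h with IFNγ (100 ng/mL final), then compound serial dilutions in medium with 100 μM Trp for 24 h at 37 °C. Cells fixed with TCA 1 h at 4 °C, stained with 0.4% SRB 15 min, dye solubilized in 10 mM Tris; absorbance at 570 nm.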

[3] = target: T1, Indoleamine 2,3-dioxygenase 1; experiment: Inhibition of doxycycline-induced human IDO1 expressed in Trex cells assessed as reduction in kynurenine production treated with 5-fold serial dilution beginning at 400 uM after 24 hrs by microtiter plate reader; assay type: cell-based
Procedure, shortened: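 T-Rex cells carrying tet-regulated human IDO1 cDNA seeded 10,000/well in DMEM + 10% FBS + 1% pen-strep; IDO1 induced with media containing 20 ng/mL doxycycline for 24 h. Media replaced by compound serial dilutions in DMEM + 10% FBS, Trp 100 μM. 24 h at 37 °C. TCA fixation, supernatant heated at 65 °C, Ehrlich's reagent, A490. Single run.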
Target sequence in this assay (P14902 whole entry): as above

[4] = target: T1, Indoleamine 2,3-dioxygenase 1; conditions: 110 to 990 nM
Target sequence in this assay (P14902 whole entry, looked up): as the sequence (P14902 whole entry) above

[5] = target: T2, Catalase (Homo sapiens, UniProt P04040); experiment: Inhibition of catalase (unknown origin) using hydrogen peroxide as substrate
T2 sequence (P04040 whole entry): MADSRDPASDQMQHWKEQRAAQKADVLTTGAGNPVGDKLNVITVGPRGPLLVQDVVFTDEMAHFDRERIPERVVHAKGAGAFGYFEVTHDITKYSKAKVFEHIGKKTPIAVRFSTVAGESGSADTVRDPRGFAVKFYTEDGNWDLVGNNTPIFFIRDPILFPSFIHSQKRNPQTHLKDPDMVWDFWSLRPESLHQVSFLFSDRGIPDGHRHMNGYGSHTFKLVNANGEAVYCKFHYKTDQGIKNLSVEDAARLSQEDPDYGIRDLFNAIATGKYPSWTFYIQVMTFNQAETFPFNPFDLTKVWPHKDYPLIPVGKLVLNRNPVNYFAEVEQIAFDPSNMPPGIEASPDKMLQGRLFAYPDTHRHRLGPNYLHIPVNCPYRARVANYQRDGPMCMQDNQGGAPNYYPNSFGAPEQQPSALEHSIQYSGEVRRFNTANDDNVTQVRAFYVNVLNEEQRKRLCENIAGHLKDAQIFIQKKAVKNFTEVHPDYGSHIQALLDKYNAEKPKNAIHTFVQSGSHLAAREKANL

[6] = target: T1, Indoleamine 2,3-dioxygenase 1; experiment: Inhibition of IFN gamma induced human IDO1 in HeLa cells assessed as reduction in kynurenine production treated with 5-fold serial dilution beginning at 400 uM after 24 hrs by microtiter plate reader; assay type: cell-based
Procedure, shortened: (§1)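 HeLa cells seeded 10,000/well in DMEM + 10% FBS + 1% pen-strep; IDO1 induced with IFNγ (100 ng/mL final) for 24 h. Media discarded, wells rinsed, compound serial dilutions added in DMEM + 10% FBS with Trp adjusted to 100 μM. 24 h at 37 °C. TCA stop and fixation 1 h at 4 °C. Supernatant heated at 65 °C for 15 min, mixed with Ehrlich's reagent, read at 490 nm.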
Target sequence in this assay (P14902 whole entry): as the sequence (P14902 whole entry) above

[7] = target: Cytochrome P450 3A4 (Homo sapiens, UniProt P08684); experiment: Inhibition of CYP3A4 (unknown origin); assay type: ADME
Chain of Cytochrome P450 3A4 (P08684 whole entry): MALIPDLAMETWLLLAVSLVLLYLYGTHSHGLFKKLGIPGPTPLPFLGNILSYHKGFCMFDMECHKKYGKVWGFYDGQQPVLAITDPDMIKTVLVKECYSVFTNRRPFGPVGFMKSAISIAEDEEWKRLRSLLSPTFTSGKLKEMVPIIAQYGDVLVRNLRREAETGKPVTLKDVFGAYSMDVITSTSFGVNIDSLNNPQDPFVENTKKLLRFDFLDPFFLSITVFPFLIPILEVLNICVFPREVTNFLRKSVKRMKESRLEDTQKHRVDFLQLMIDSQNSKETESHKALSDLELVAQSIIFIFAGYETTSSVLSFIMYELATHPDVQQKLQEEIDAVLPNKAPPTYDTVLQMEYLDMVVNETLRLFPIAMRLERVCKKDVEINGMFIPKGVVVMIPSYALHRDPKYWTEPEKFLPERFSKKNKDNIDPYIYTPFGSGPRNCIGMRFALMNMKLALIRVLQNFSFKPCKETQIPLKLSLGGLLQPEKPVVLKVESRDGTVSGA

[8] = target: T1, Indoleamine 2,3-dioxygenase 1; experiment: Inhibition of recombinant human IDO1 assessed as reduction in kynurenine production using L-tryptophan as substrate after 60 mins by Michaelis-Menton plot analysis
Procedure, shortened: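 Purified recombinant human IDO1 (~27 nM) in 50 mM potassium phosphate pH 6.5 with 40 mM ascorbate, 400 μg/ml catalase and 20 μM methylene blue. For IC50, L-Trp at 100 μM (Km 80 μM). For Ki, inhibitor dilutions matrixed with L-Trp dilutions. 60 min at 37 °C, TCA stop, 65 °C for 15 min, Ehrlich's reagent, A490.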
Target sequence in this assay (P14902 whole entry): as the sequence (P14902 whole entry) above

[9] = target: T1, Indoleamine 2,3-dioxygenase 1; experiment: Inhibition of IFN gamma induced human IDO1 in HeLa cells assessed as reduction in kynurenine production treated with 3-fold serial dilution beginning at 100 uM after 24 hrs by microtiter plate reader; assay type: cell-based; procedure, shortened: as §1
Target sequence in this assay (P14902 whole entry): as above

SMILES: NOCc1ccccc1
- IC50 [1]: 810 nM

SMILES: COc1ccc(CON)cc1
- IC50 [1]: 24000 nM

SMILES: NOCc1ccc(C(F)(F)F)cc1
- IC50 [1]: 8900 nM

SMILES: NNCc1ccccc1 [BENZYLHYDRAZINE]
- IC50 [1]: 71000 nM

SMILES: NOCc1ccc(C(F)(F)F)cc1F
- IC50 [1]: 1100 nM

SMILES: NOCc1ccc(F)cc1F
- IC50 [1]: 1400 nM

SMILES: NOC/C=C/c1ccccc1
- IC50 [1]: 7100 nM

SMILES: NOCc1ccccc1F
- IC50 [1]: 1400 nM

SMILES: COc1cccc(CON)c1O
- IC50 [1]: 55000 nM

SMILES: ONc1ccccc1
- IC50 [1]: 9200 nM

SMILES: NOCc1ccc(Cl)c(Cl)c1
- IC50 [1]: 2100 nM

SMILES: NOCc1ccc(F)cc1
- IC50 [1]: 980 nM

SMILES: NOCCCc1ccccc1
- IC50 [1]: 82000 nM

SMILES: Cl.NOCc1ccc(I)cc1
- Activity [2]: Non-toxic
- IC50 [3]: 180 nM
- inhibition [4]: Active
- IC50 [5]: > 100000 nM
- IC50 [6]: 82 nM
- IC50 [1]: 220 nM
- IC50 [7]: 7200 nM
- Ki [8]: 164 nM

SMILES: NOC1Cc2ccccc2C1
- IC50 [1]: 10000 nM

SMILES: NOCc1cccc(I)c1
- IC50 [1]: 340 nM

SMILES: NOCc1ccc(-c2ccccc2)cc1
- IC50 [1]: 12000 nM

SMILES: NNc1ccccc1 [PHENYLHYDRAZINE]
- IC50 [1]: 230 nM

SMILES: NOCc1cccc(C(F)(F)F)c1
- IC50 [1]: 410 nM

SMILES: NOCc1ccc([N+](=O)[O-])cc1
- IC50 [1]: 2700 nM

SMILES: NOCc1ccccc1Cl
- IC50 [1]: 630 nM

SMILES: NOCc1ccccc1Br
- IC50 [1]: 1600 nM

SMILES: NOCc1cc(Br)cc(Br)c1
- IC50 [1]: 4200 nM

SMILES: NOCc1ccc(F)cc1C(F)(F)F
- IC50 [1]: 2400 nM

SMILES: NOCc1ccc(Cl)cc1Cl
- IC50 [1]: 630 nM

SMILES: NOCc1ccccc1I
- IC50 [1]: 570 nM

SMILES: Cc1cccc(CON)c1
- IC50 [1]: 2700 nM

SMILES: NOCc1cc(C(F)(F)F)ccc1F
- IC50 [1]: 570 nM

SMILES: NOCc1ccc(Cl)cc1
- IC50 [1]: 1300 nM

SMILES: NOCc1cccc(F)c1
- IC50 [1]: 1000 nM

SMILES: COc1ccc(OC)c(CON)c1
- IC50 [1]: 1700 nM

SMILES: NOCc1ccc(O)cc1
- IC50 [1]: 61000 nM

SMILES: NOCc1ccccc1O
- IC50 [1]: 19000 nM

SMILES: O=C(NO)c1ccccc1 [BENZOHYDROXAMATE]
- IC50 [1]: 16000 nM

SMILES: NOCc1cccc(Br)c1
- IC50 [1]: 320 nM

SMILES: CC(C)c1ccc(CON)cc1
- IC50 [1]: 15000 nM

SMILES: NOCc1cc(C(F)(F)F)cc(C(F)(F)F)c1
- IC50 [1]: 4600 nM

SMILES: NOC1CCc2ccccc21 (stereo unspecified)
- IC50 [1]: 26000 nM

SMILES: NOCc1ccc(I)cc1Cl
- IC50 [1]: 730 nM

SMILES: NOCc1ccccc1C(F)(F)F
- IC50 [1]: 2500 nM

SMILES: NOCc1ccc(Br)cc1
- IC50 [1]: 1600 nM

SMILES: COc1cccc(CON)c1
- IC50 [1]: 9500 nM

SMILES: COc1ccccc1CON
- IC50 [1]: 5400 nM

SMILES: Cl.NOCc1cccc(Cl)c1
- Activity [2]: Non-toxic
- IC50 [3]: 77 nM
- inhibition [4]: Active
- IC50 [5]: > 100000 nM
- IC50 [6]: 114 nM
- IC50 [9]: 134 nM
- IC50 [1]: 300 nM
- IC50 [7]: 15000 nM
- Ki [8]: 154 nM

SMILES: NOCc1cc(F)cc(F)c1
- IC50 [1]: 3400 nM

SMILES: NOCc1cccc(Cl)c1Cl
- IC50 [1]: 450 nM

SMILES: NOC(c1ccccc1)C1CC1 (stereo unspecified)
- IC50 [1]: 5200 nM

SMILES: ONCc1ccccc1
- IC50 [1]: 6000 nM

SMILES: NOC1CCCc2ccccc21 (stereo unspecified)
- IC50 [1]: 10000 nM

SMILES: NOCc1ccc(Cl)c(C(F)(F)F)c1
- IC50 [1]: 490 nM

SMILES: NOCc1cc(Cl)cc(Cl)c1
- IC50 [1]: 900 nM
